ChEMBL document CHEMBL1140756, “Synthesis and antiviral activity of new dimeric inhibitors against HIV-1” (Bioorg Med Chem, 2008)

Experiments:
MT4 (Homo sapiens) = assay: Cytotoxicity against mock-infected human MT4 cells by MTT assay
[1] = Selectivity index, ratio of CC50 for human MT4 cells to EC50 for wild type HIV1; type: functional
How it was run: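 CC50 from mock-infected MT-4 cells, read by MTT in parallel with the antiviral test, divided by EC50 for 50% protection from HIV-1 IIIB cytopathogenicity (MTT, day 4 input, 37 °C). Both values are means of at least two separate experiments.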

[2] = system: Human immunodeficiency virus 1; assay: Antiviral activity against HIV1 HTLV-3B; type: functional, organism-based; conditions: Human immunodeficiency virus 1, HTLV-3B
How it was run: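 MT-4 cells (1×10^4 per well) in RPMI 1640 with 10% FCS, exposed to serial compound dilutions (DMSO stocks at 100 mM diluted in medium), then infected with HIV-1 IIIB at an input giving complete cytopathogenicity by day 4. Incubated at 37 °C; viability read by MTT. EC50 = dose giving 50% protection; mean of at least two experiments.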

[3] = system: Human immunodeficiency virus 1; assay: Antiviral activity against efavirenz-resistant HIV1; type: functional, organism-based
How it was run: (§1)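 Acute infection of MT-4 cells (1×10^4 per well) with NNRTI-resistant HIV-1 stocks (K103N+Y181C A17, Y181C N119, efavirenz-selected K103R+V179D+P225H) titrated in C8166 cells by syncytia scoring. Compounds were serially diluted from 100 mM DMSO stocks. Virus input gave full cytopathogenicity at day 4, 37 °C. Read-out was protection of viability by MTT, or p24 immunoassay.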

[4] = system: Human immunodeficiency virus 1; assay: Antiviral activity against HIV1 K103N/Y181C mutant; type: functional, organism-based
How it was run: as §1

[5] = system: Human immunodeficiency virus 1; assay: Antiviral activity against HIV1 Y181C mutant; type: functional, organism-based
How it was run: as §1

Row | Structure (SMILES) | CC50 (MT4 (Homo sapiens)) [µM] | Ratio CC50/EC50 [1] | EC50 [2] [µM] | EC50 [3] [µM] | EC50 [4] [µM] | EC50 [5] [µM]
1 | C#CCOCn1c(Cc2cc(C)cc(C)c2)c(CC)c(=O)[nH]c1=O | > 100 | > 33300 | 0.003 | 16 | 1.2 | 0.2
2 | CCc1c(Cc2cc(C)cc(C)c2)n(COCc2ccc(C#C[C@@]3(O)CC[C@@H]4[C@H]5CCC6=CC(=O)CC[C@H]6[C@@H]5CC[C@]43CC)cc2)c(=O)[nH]c1=O | > 100 | >250 | 0.4 | > 100 | > 100 | 2.8
3 | CCc1c(Cc2cc(C)cc(C)c2)n(COCC#Cc2ccc(C#CCOCn3c(Cc4cc(C)cc(C)c4)c(CC)c(=O)[nH]c3=O)cc2)c(=O)[nH]c1=O | 85 | 30 | 2.8 | > 85 | > 85 | > 85
4 | CCc1c(Cc2cc(C)cc(C)c2)n(COCc2cn([C@H]3C[C@H](n4cc(C)c(=O)[nH]c4=O)O[C@@H]3CO)nn2)c(=O)[nH]c1=O | > 100 | >1250 |  | 26 | 27 | 8
5 | CC[C@@]12CC[C@H]3C4CCC(=O)C=C4CC[C@@H]3[C@H]1CC[C@]2(O)C#CC#C[C@@]1(O)CC[C@@H]2[C@H]3CCC4=CC(=O)CCC4[C@@H]3CC[C@]21CC (some centres undefined) | 28 | 1 | > 28 | > 28 | > 28 | > 28
6 | CCc1c(Cc2cc(C)cc(C)c2)n(COCC#CC#CCOCn2c(Cc3cc(C)cc(C)c3)c(CC)c(=O)[nH]c2=O)c(=O)[nH]c1=O | 9 | 18 | 0.5 | > 9 | > 9 | > 9
7 | CCc1c(Cc2cc(C)cc(C)c2)n(COCC#Cc2ccc(I)cc2)c(=O)[nH]c1=O | 44 | 220 | 0.2 | > 44 | > 44 | 10
8 | CCc1c(Cc2cc(C)cc(C)c2)n(COCc2ccc(I)cc2)c(=O)[nH]c1=O | 19 | 2714 | 0.007 | 0.8 | 0.9 | 0.1
9 | C#CCOCn1c(Cc2ccccc2C)c(CC)c(=O)[nH]c1=O | 33 | 82 | 0.4 | > 33 | > 33 | > 33
10 | CCc1c(Cc2ccccc2C)n(COCC#CC#CCOCn2c(Cc3ccccc3C)c(CC)c(=O)[nH]c2=O)c(=O)[nH]c1=O | 8 | 1 | > 8 | > 8 | > 8 | > 8
11 | CCc1c(Cc2cc(C)cc(C)c2)n(COCC#Cc2ccc(COCn3c(Cc4cc(C)cc(C)c4)c(CC)c(=O)[nH]c3=O)cc2)c(=O)[nH]c1=O | 16 | 53 | 0.3 | > 16 | > 16 | 4
12 | O=C1Nc2ccc(Cl)cc2[C@@](C#CC2CC2)(C(F)(F)F)O1 [EFAVIRENZ] | 30 |  |  |  | 0.3 | 0.008
13 | CCOCn1c(Cc2ccccc2)c(C(C)C)c(=O)[nH]c1=O [EMIVIRINE] | > 100 | >3333 | 0.03 | 100 | > 100 | 20
